Measured values as given in ChEMBL document CHEMBL1212739, “Clindamycin-induced CovS-mediated regulation of the production of virulent exoproteins streptolysin O, NAD glycohydrolase, and streptokinase in Streptococcus pyogenes” (2010).
Calls of active or inactive are those of the source.

Columns and labels:
Streptococcus pyogenes [1] = experiment: Induction of covR mRNA expression in drug-resistant Streptococcus pyogenes D2TY delta covS mutant at 1 ug/ml by Northern blot analysis; assay type: functional, organism-based
Method in brief: (§1)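 Cells grown static at 37°C in 5 ml BHI-YE, with 1 μg/ml CLI or none added at inoculation, and harvested at OD660 ≈0.8 (late log). Total RNA was DNase-treated. About 1 μg was run on 1% agarose with 1.1 M formaldehyde and blotted to nylon. Probes were 32P-labeled nga, slo, ska, covS or covR DNA, quantified by autoradiography/bioimaging. Triplicate assays from at least two independent cultures.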

Streptococcus pyogenes [2] = experiment: Induction of covS mRNA expression in drug-resistant Streptococcus pyogenes D2TY in BHI-YE supplemented medium at 1 ug/ml by Northern blot analysis; assay type: functional, organism-based; method in brief: as §1
Streptococcus pyogenes [3] = experiment: Decrease in Ska protein production in drug-resistant Streptococcus pyogenes D2TY isogenic delta covS mutant in BHI-YE supplemented medium at 1 ug/ml by Western blot analysis; assay type: functional, organism-based
Method in brief: (§2)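 Strain D2TY or its covS knockout, grown from −80°C stock at 37°C without agitation in 5 ml BHI-YE (0.3% yeast extract) containing protease inhibitor E-64, with or without 1 μg/ml CLI. Supernatant proteins run on SDS-PAGE and blotted to PVDF. Rabbit anti-Slo, anti-Nga or anti-Ska (1:2,000) applied for 16 h at room temperature. HRP goat anti-rabbit IgG (1:2,000) used as secondary. Triplicate assays from at least two independent cultures.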

Streptococcus pyogenes [4] = experiment: Decrease in Nga protein production in drug-resistant Streptococcus pyogenes D2TY isogenic delta covS mutant in BHI-YE supplemented medium at 1 ug/ml by Western blot analysis; assay type: functional, organism-based; method in brief: as §2
Streptococcus pyogenes [5] = experiment: Induction of Nga protein production in drug-resistant Streptococcus pyogenes D2TY at 1 ug/ml by Western blot analysis; assay type: functional, organism-based; method in brief: as §2
Streptococcus pyogenes [6] = experiment: Induction of Ska protein production in drug-resistant Streptococcus pyogenes D2TY at 1 ug/ml by Western blot analysis; assay type: functional, organism-based; method in brief: as §2
Streptococcus pyogenes [7] = experiment: Antibacterial activity against Streptococcus pyogenes D2TY; assay type: functional
Method in brief: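 MICs of clindamycin hydrochloride determined for S. pyogenes M1 strain D2TY (STSS clinical isolate) by broth microdilution and by Etest, following CLSI guidelines. Bacteria grown at 37°C without agitation in brain heart infusion broth with 0.3% yeast extract. Resistance breakpoint taken as MIC above 1 μg/ml.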

Streptococcus pyogenes [8] = experiment: Decrease in slo mRNA expression in drug-resistant Streptococcus pyogenes D2TY isogenic delta covS mutant in BHI-YE supplemented medium at 1 ug/ml by Northern blot analysis; assay type: functional, organism-based; method in brief: as §1
Streptococcus pyogenes [9] = experiment: Induction of slo mRNA expression in drug-resistant Streptococcus pyogenes D2TY at 1 ug/ml by Northern blot analysis; assay type: functional, organism-based; method in brief: as §1
Streptococcus pyogenes [10] = experiment: Induction of ska mRNA expression in drug-resistant Streptococcus pyogenes D2TY at 1 ug/ml by Northern blot analysis; assay type: functional, organism-based; method in brief: as §1
Streptococcus pyogenes [11] = experiment: Decrease in ska mRNA expression in drug-resistant Streptococcus pyogenes D2TY isogenic delta covS mutant in BHI-YE supplemented medium at 1 ug/ml by Northern blot analysis; assay type: functional, organism-based; method in brief: as §1
Streptococcus pyogenes [12] = experiment: Induction of two-component sensor kinase CovS expression in drug-resistant Streptococcus pyogenes D2TY delta covS mutant at 1 ug/ml by Northern blot analysis; assay type: functional, organism-based; method in brief: as §1
Streptococcus pyogenes [13] = experiment: Induction of nga mRNA expression in drug-resistant Streptococcus pyogenes D2TY at 1 ug/ml by Northern blot analysis; assay type: functional, organism-based; method in brief: as §1
Streptococcus pyogenes [14] = experiment: Induction of Slo protein production in drug-resistant Streptococcus pyogenes D2TY at 1 ug/ml by Western blot analysis; assay type: functional, organism-based; method in brief: as §2
Streptococcus pyogenes [15] = experiment: Decrease in Slo protein production in drug-resistant Streptococcus pyogenes D2TY isogenic delta covS mutant in BHI-YE supplemented medium at 1 ug/ml by Western blot analysis; assay type: functional, organism-based; method in brief: as §2
Streptococcus pyogenes [16] = experiment: Induction of covS mRNA expression in drug-resistant Streptococcus pyogenes D2TY delta covS mutant at 1 ug/ml by Northern blot analysis; assay type: functional, organism-based; method in brief: as §1
Streptococcus pyogenes [17] = experiment: Decrease in nga mRNA expression in drug-resistant Streptococcus pyogenes D2TY isogenic delta covS mutant in BHI-YE supplemented medium at 1 ug/ml by Northern blot analysis; assay type: functional, organism-based; method in brief: as §1

CCC[C@@H]1C[C@@H](C(=O)N[C@@H]([C@H]2O[C@H](SC)[C@H](O)[C@@H](O)[C@H]2O)[C@H](C)Cl)N(C)C1.Cl [CLINDAMYCIN HYDROCHLORIDE]
active: Activity (Streptococcus pyogenes [2]) | Activity (Streptococcus pyogenes [3]) | Activity (Streptococcus pyogenes [4]) | Activity (Streptococcus pyogenes [5]) | Activity (Streptococcus pyogenes [6]) | Activity (Streptococcus pyogenes [8]) | Activity (Streptococcus pyogenes [9]) | Activity (Streptococcus pyogenes [10]) | Activity (Streptococcus pyogenes [11]) | Activity (Streptococcus pyogenes [13]) | Activity (Streptococcus pyogenes [14]) | Activity (Streptococcus pyogenes [15]) | Activity (Streptococcus pyogenes [17])
256 µg/mL: MIC (Streptococcus pyogenes [7])
inactive: Activity (Streptococcus pyogenes [1]) | Activity (Streptococcus pyogenes [12]) | Activity (Streptococcus pyogenes [16])
